Compound activity deposited in PubChem BioAssay by several laboratories.
Only some compounds are listed: those with a hit (about 1.8% of all), similar ones and a draw of the others.
rRNA inh HTS – inhibitors of bacterial rRNA selective over humanized ribosomes; E. coli WT GFP vs humanized-ribosome RFP mutants, fluorescence, 24 h; active compounds read low; DMSO median 0, no signal -100; GFP signal change (wild-type ribosome), % (concentration not given with the values); 350,000 tested, 1.6% active;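 active means significant combined selectivity score with lowered wild-type GFP, culture density cut under 30%, mutant RFP and density less affected; inactive means any of these conditions unmet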
iPSC survival up – increases survival of single human iPS cells. hiPSC single-cell survival, ATPlite luminescence; 100% = ROCK inhibitor wells, 0% = DMSO. survival enhancement, % at 20 µM. 360,000 tested, 0.044% active. AID 602274; in the data active means survival enhancement above about 18%;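 further: cells exposed to compounds for 16 hours before the ATP read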
DAGLB inh – blocks human DAGLB lipase activity; AID 504411; inhibition, % at 5.17 µM; 340,000 tested, 0.059% active; Q8NCG7; HEK293T DAGLB membrane lysate, EnzChek fluorogenic substrate; in the data active means inhibition above about 34%;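 further: 0% = enzyme with vehicle and 100% = wells lacking enzyme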
Target sequence (Q8NCG7 whole entry, looked up): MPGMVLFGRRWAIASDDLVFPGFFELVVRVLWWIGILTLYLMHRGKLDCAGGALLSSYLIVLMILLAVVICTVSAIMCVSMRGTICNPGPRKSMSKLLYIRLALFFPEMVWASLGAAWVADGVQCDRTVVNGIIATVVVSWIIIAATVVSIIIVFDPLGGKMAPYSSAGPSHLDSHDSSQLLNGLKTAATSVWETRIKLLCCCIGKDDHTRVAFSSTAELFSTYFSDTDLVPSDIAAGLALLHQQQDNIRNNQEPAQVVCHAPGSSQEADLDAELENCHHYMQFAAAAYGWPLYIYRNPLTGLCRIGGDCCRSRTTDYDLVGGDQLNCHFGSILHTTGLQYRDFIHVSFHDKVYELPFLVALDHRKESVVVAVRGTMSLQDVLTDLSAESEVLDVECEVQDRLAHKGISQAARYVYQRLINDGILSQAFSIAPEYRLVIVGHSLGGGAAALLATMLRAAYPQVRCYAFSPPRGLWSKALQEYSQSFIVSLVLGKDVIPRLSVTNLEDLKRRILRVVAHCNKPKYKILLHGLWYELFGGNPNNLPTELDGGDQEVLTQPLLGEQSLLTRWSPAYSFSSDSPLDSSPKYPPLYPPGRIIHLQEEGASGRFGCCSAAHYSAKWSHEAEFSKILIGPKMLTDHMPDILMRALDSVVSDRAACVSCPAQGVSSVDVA
Cneo AK release – Cryptococcus neoformans lysis via adenylate kinase release | lysis activity, % at 15 µM | C. neoformans lysis, adenylate kinase release luminescence, 4 h; normalised: neutral wells 0, clomiphene wells 100 | AID 651654 | 360,000 tested, 0.2% active;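 active means mean lysis activity across replicates of at least 80%, whatever share of replicates individually reach that level; inactive means mean lysis activity below 80%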
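Signal: Adenylate kinase release luminescence | Assay system: Log-phase Cryptococcus neoformans yeast cells | Input: Cells at 5 × 10^6 per mL | Buffer or medium: Fresh YPD growth medium | Compound: Single dose | Schedule: Static 4 h at 37 °C with compound, 1 h detection | Controls: Clomiphene | Read-out: Luminescence rise reflecting yeast cell lysis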
SKN-1 block – C. elegans SKN-1 inhibition; C. elegans VP596 Pgst-4::GFP/RFP ratio, acrylamide-induced, 24 h; inhibition, % at 21.8 µM; 360,000 tested, 0.49% active;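 active means interference check ratio from 0.5 to 1.5 plus GFP to RFP signal ratio inhibition reaching or exceeding a fixed threshold, cut at about 30% in these data, passing the limit was not always enough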
MT1-MMP act inh – blocks activation of human MT1-MMP; P50281; HT1080 RFP-PRO-GFP cells, GFP/RFP ratio fluorescence, overnight; percent of plate control window, DMSO zero; GFP/RFP ratio change, % at 20 µM; 360,000 tested, 0.061% active; AID 651647;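 active means GFP/RFP ratio change of at least 30% with cell ATP level not reduced by more than half and red fluorescence within 50% of control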
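Assay system: RFP-PRO-GFP reporter HT1080 cells; read-out basis: GFP/RFP fluorescence ratio; benchmarks: DMSO wells and RFP-L50D-GFP cells; doses: 20 µM single dose, 1% DMSO; schedule: overnight cell settling, then overnight compound exposure, 37 °C, 5% CO2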
* marks the source's active call; other numbers are inactive results; / = not tested or not shown.

SMILES	rRNA inh HTS	iPSC survival up	DAGLB inh	Cneo AK release	SKN-1 block	MT1-MMP act inh
c1ccc(-n2nc3c(ccc4cnnc43)[nH]2)cc1	/	-1	-7	0	31*	1
C[C@@H]1CN([C@H](C)CO)S(=O)(=O)c2ccc(-c3ccccc3)cc2O[C@H]1CN(C)C(=O)c1ccccc1F	-11	/	/	/	/	/
CC(C)Cn1c(N)c(C(=O)CSc2nnnn2-c2ccc(Cl)cc2)c(=O)n(C)c1=O	7	0	0	/	1	2
COc1cccc(-c2ccc([C@H]3[C@@H](CO)N4C(=O)CN(C(=O)C5CCOCC5)C[C@@H]34)cc2)c1	2	/	/	/	/	/
COc1cccc(-c2ccc([C@@H]3[C@H](CO)N(C(=O)C4CC4)C34CN(C(C)=O)C4)cc2)c1	1	/	/	/	/	/
COc1ccccc1C(=O)Nc1ccc2ccccc2c1	-33*	1	-7	/	48*	-5
Cc1ccc(C(=O)NNc2ncnc3c2cnn3C)cc1	17	0	-1	/	-6	-2
Cc1ccc(-c2cn(-c3ccccc3)c(SCC(N)=O)n2)cc1C	/	2	-1	-2	16	-10
CC(C)OC(=O)CSc1nnc(SCc2cccc3ccccc23)s1	/	0	-15	0	32*	-2
CC(C)NC(=O)N[C@@H]1CC[C@@H](CCNC(=O)C2CCOCC2)O[C@H]1CO	5	/	/	0	/	/
Fc1cc(Br)ccc1COc1ccc(-c2nnco2)cc1	10	0	1	0	49*	4
O=C(NCC[C@H]1CC[C@H](NS(=O)(=O)c2cccc(F)c2)[C@H](CO)O1)c1cnccn1	0	/	/	-1	/	/
Cc1ccc(C(=O)c2coc3cc([N+](=O)[O-])c(O)c([N+](=O)[O-])c23)cc1	-48*	-1	22	/	-1	8
CC(C)(C)/C(COc1ccccc1[N+](=O)[O-])=N/O	-17*	5	-2	2	2	-4
Cc1ccc(CNC(=O)CN2C(=O)NC(C)(c3cccc(Br)c3)C2=O)cc1 (stereo not drawn)	-29*	2	-4	-1	10	2
N/C(=N\OC(=O)COc1ccc(Cl)cc1)c1cccnc1	21	0	-6	2	37*	4
CC(=O)Oc1ccc2c(=O)c(Oc3ccccc3)c(C)oc2c1OC(C)=O	-17*	-1	13	3	3	3
Cc1c(CC(=O)O)c(=O)oc2cc3occ(-c4ccccc4)c3cc12	-19*	0	-5	0	-16	4
CCCN1[C@H](C(=O)NCCOC)[C@@H](CO)[C@@H]2Cn3c(ccc(-c4cccc(C(=O)N(C)C)c4)c3=O)[C@@H]21	0	/	/	2	/	/
Cc1cc(N)n2nc(C)c(-c3ccc(Cl)cc3)c2n1	-4	-1	4	/	2	11
Cc1ccc2c(c1)OC(=O)CC2c1ccccc1 (stereo not drawn)	/	2	-4	2	-5	-2
CCOC(=O)N1CCC(N(CCOC)C(=S)Nc2cccc(SC)c2)CC1	-23*	0	-2	0	-10	5
Cc1cc(C(c2ccc(O)cc2)c2cc(C)c(O)cc2C)c(C)cc1O	-37*	0	2	5	-11	-10
O=C(c1ccco1)N1CCN(C(=S)Nc2cccc([N+](=O)[O-])c2)CC1	-7	0	1	/	0	2
O=C(NCc1ccc(F)cc1)[C@H]1[C@H](CO)[C@H]2Cn3c(cccc3=O)[C@@H]1N2C(=O)Cc1ccccn1	3	/	/	-2	/	/
SMILES	rRNA inh HTS	iPSC survival up	DAGLB inh	Cneo AK release	SKN-1 block	MT1-MMP act inh
CC1=Nc2ccccc2N=C(NC(=O)CSC(=S)N2CCCCC2)C1c1ccccc1 (stereo not drawn)	-21*	0	-3	/	-6	-2
CC=Cc1ccc2n(c1=O)C[C@H]1[C@H](CO)[C@@H](C(=O)NCC(F)(F)F)N(C(=O)c3cccnc3)[C@@H]21 (mixture of isomers)	0	/	/	0	/	/
CC(C)NC(=O)Nc1ccc2c(c1)C(=O)N([C@H](C)CO)C[C@H](C)[C@@H](CN(C)C(=O)c1ccncc1)OCCCC[C@H](C)O2	1	/	/	1	/	/
CCN(C(=O)COC(=O)c1cc(-c2ccccc2)nn1-c1ccccc1)C1CCS(=O)(=O)C1 (stereo not drawn)	-31*	0	0	1	0	-5
Cc1ccc(NC(=S)NC(=O)C2CC2)c(C)c1	-3	-1	-4	35	45*	0
O=C(Nc1ccccc1)N1C[C@@H]2[C@H](c3ccccc31)[C@@H](CO)N2C(=O)Cc1ccccn1	-37*	/	/	-2	/	/
CCn1c(-c2c[nH]c3ccccc23)n[nH]c1=S	-20*	-2	-1	1	11	3
CCC(C)N(C(=O)Cn1c(=O)cnc2ccccc21)C1CCS(=O)(=O)C1 (stereo not drawn)	15	0	3	-3	-8	4
CCOc1cc(/C=C/C(=O)OCC(=O)NC2CCS(=O)(=O)C2)ccc1OCc1ccccc1 (stereo not drawn)	-28*	2	-3	/	3	4
COc1cc(C)ccc1OCc1cc(C(=O)N2CCCCCC2)no1	-26*	1	-1	2	16	0
C[C@@H]1CN([C@H](C)CO)C(=O)c2cc(/C=C/c3ccccc3)cnc2O[C@@H]1CN(C)C(=O)c1ccc(F)cc1	-2	/	/	-7	/	/
Cc1noc(C)c1NC(=O)N(C)C[C@H]1Oc2ccc(NC(=O)Nc3cccc4ccccc34)cc2C(=O)N([C@@H](C)CO)C[C@H]1C	-2	/	/	-3	/	/
Cc1cccc(NC(=S)NCc2cccs2)c1C	/	0	-2	33	11	7
O=C(NCc1ccccc1)c1csc(-c2cccnc2)n1	-37*	2	-6	/	-8	-17
CC=Cc1ccc2n(c1=O)C[C@H]1[C@H](CO)[C@@H](C(=O)NCc3ccccc3)N(CC)[C@@H]21 (mixture of isomers)	-3	/	/	/	/	/
Cc1ccc2ccccc2c1COC(=O)c1nonc1N	-23*	0	-4	-1	6	6
CC(CCC(=O)NN)C1CCC2C3CCC4CC(O)CCC4(C)C3CCC12C (stereo not drawn)	-2	2	0	/	16	-1
O=C(Cc1nc2ccccc2[nH]1)c1ccc([N+](=O)[O-])cc1	-14	0	11	-1	4	6
CC[C@H](C)[C@@H](C(=O)NCCCCCCCCCCC(=O)N1CCNCC1)n1cc(CCCCN=C(N)N)nn1	-4	0	0	1	11	4
Cc1c(NC(=O)CN2C(=O)c3ccc([N+](=O)[O-])cc3C2=O)c(=O)n(-c2ccccc2)n1C	26	0	1	/	-4	1
COC(=O)c1cc(C(=O)c2c(C)cc3ccccn23)cc([N+](=O)[O-])c1	-22*	1	4	-3	10	-1
CCC(=O)Nc1ccc2c(c1)OC[C@H](C)N(C(=O)c1ccc(F)cc1)C[C@@H](C)[C@@H](OC)CN(C)C2=O	0	/	/	92*	/	/
C[C@H](CO)N1C[C@H](C)[C@@H](CN(C)C(=O)C2CCOCC2)Oc2ncc(C#CCc3ccccc3)cc2C1=O	1	/	/	86*	/	/
